Laboratory results as given in paper PMC7112006 (Bioorganic Chemistry, 2010).

How the values were obtained:
[1] = tested on: human T-lymphocyte cells (Molt4/C8); experiment: Cytostatic assay, inhibition of tumor cell proliferation; type: cell-based; conditions: Molt4/C8, read-out: IC50 (50% inhibitory concentration, tumor cell proliferation)
[2] = molecular target: T1, human recombinant thymidine phosphorylase (Homo sapiens, UniProt P19971); experiment: Thymidine phosphorylase assay, conversion to the free base; type: biochemical; conditions: purified recombinant enzyme, 100 μM substrate, 20, 40 and 60 min; data not shown
T1 sequence (P19971 11-482): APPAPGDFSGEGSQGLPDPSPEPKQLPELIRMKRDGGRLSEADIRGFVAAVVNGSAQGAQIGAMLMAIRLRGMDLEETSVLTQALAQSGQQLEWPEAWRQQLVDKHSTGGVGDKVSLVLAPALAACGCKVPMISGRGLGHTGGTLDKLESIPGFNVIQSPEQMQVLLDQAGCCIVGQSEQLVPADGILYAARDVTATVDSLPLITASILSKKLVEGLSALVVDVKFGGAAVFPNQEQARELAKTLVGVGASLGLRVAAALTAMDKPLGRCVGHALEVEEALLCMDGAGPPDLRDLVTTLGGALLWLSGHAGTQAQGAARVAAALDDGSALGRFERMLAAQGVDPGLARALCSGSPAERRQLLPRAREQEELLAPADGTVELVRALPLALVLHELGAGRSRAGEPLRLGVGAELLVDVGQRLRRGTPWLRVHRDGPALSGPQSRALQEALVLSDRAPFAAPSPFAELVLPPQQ
Method in brief: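 Aliquots taken at 20, 40 and 60 min and heat-inactivated at 95 °C for 3 min. Free base quantified by RP-8 HPLC with phosphate/heptane sulfonate (pH 3.2) to acetonitrile gradient; UV detection at 267 nm.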

[3] = molecular target: uridine phosphorylase type 1 (Homo sapiens, UniProt Q16831); experiment: Uridine phosphorylase assay, conversion to the free base; type: biochemical; conditions: purified recombinant enzyme, 100 μM substrate, 20, 40 and 60 min; data not shown
Method in brief: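 Samples taken at 20, 40 and 60 min and heated at 95 °C for 3 min. Nucleoside and free base separated on RP-8 HPLC with phosphate/heptane sulfonate (pH 3.2) to acetonitrile gradient; UV detection at 267 nm.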

uridine phosphorylase type 1, sequence (Q16831 whole entry): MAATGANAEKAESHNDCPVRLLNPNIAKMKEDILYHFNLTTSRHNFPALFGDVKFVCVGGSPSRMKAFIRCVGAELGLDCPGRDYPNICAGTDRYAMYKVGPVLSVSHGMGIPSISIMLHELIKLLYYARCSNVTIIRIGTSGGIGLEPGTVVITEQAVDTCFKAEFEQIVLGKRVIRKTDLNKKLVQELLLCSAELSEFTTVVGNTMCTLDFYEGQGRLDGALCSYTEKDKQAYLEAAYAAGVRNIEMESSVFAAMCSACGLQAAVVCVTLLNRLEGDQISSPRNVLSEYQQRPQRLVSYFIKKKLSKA

Row | IC50 [1] | Compound | further results
1 | 163 ± 21 µM | Nc1ccn([C@@H]2O[C@H](CO)[C@@H](O)[C@H](F)[C@H]2O)c(=O)n1 [3f, 1-(3-Deoxy-3-fluoro-β-D-glucopyranosyl)cytosine] | –
2 | 183 ± 24 µM | Nc1ncnc2c1ncn2[C@@H]1O[C@H](CO)[C@@H](O)[C@H](F)[C@H]1O [3g, 9-(3-Deoxy-3-fluoro-β-D-glucopyranosyl)adenine] | –
3 | – | Cc1cn([C@H]2C[C@H](O)[C@@H](CO)O2)c(=O)[nH]c1=O [thymidine] | hydrolysis to the free pyrimidine base by thymidine phosphorylase (TPase) [2]: readily converted
4 | – | O=c1ccn([C@@H]2O[C@H](CO)[C@@H](O)[C@H]2O)c(=O)[nH]1 [uridine] | hydrolysis to the free pyrimidine base by uridine phosphorylase type I (UPase) [3]: readily converted
